Assay results from ChEMBL document CHEMBL4689842, “EUbOPEN Chemogenomics Library wave 1” (2021).
Several values for one entry are separate records, joined by “and”; a condition that tells them apart may be missing. Identical values can stand only once.

System: Fibroblast
Test: Multiplex assay against human fibroblast
Assay type: toxicity, cell-based
In short: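 Cells were classed with CellPathfinder machine-learning gating, first as Hoechst high-intensity objects or normal cells, then (normal cells) as healthy, pyknosed or fragmented nuclei, and finally (pyknosed cells) as mitotic or apoptotic. Staining of live cells at seeding used Hoechst33342, BioTracker Green Microtubule Cytoskeleton Dye, MitoTracker Red and Annexin V Alexa Fluor 680, with imaging on a CQ1 microscope at 37°C and 5% CO2 after compound addition. Tubulin, mitochondrial-mass and membrane-permeability phenotypes are per cents of healthy-nucleus cells.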

[1] = 12 h, 1 µM, compound concentration 1 uM, replicate 1
[2] = 12 h, 1 µM, compound concentration 1 uM, replicate 2
[3] = 12 h, 10 µM, compound concentration 10 uM, replicate 1
[4] = 12 h, 10 µM, compound concentration 10 uM, replicate 2
[5] = 24 h, 1 µM, compound concentration 1 uM, replicate 1
[6] = 24 h, 1 µM, compound concentration 1 uM, replicate 2
[7] = 24 h, 10 µM, compound concentration 10 uM, replicate 1
[8] = 24 h, 10 µM, compound concentration 10 uM, replicate 2
[9] = 48 h, 10 µM, compound concentration 10 uM, replicate 1
[10] = 48 h, 10 µM, compound concentration 10 uM, replicate 2

CN[C@@H]1C[C@H]2O[C@@](C)([C@@H]1OC)n1c3ccccc3c3c4c(c5c6ccccc6n2c5c31)C(=O)NC4 [STAUROSPORINE]
Population Apoptotic (%) [1]: 75%
Population Fragmented Nuclei (%) [1]: 41%
Population Healthy Nuclei (%) [1]: 14%
Population Hoechst High Intensity Objects (%) [1]: 31%
Population Membrane Permeable-Phenotype (%) [1]: 13%
Population Mitochondria Different-Phenotype (%) [1]: 2%
Population Mitotic Cells (%) [1]: 24%
Population Normal (%) [1]: 68%
Population Pyknosed Nuclei (%) [1]: 43%
Population Tubulin-Different-Phenotype (%) [1]: 10%
Population Apoptotic (%) [2]: 71%
Population Fragmented Nuclei (%) [2]: 48%
Population Healthy Nuclei (%) [2]: 19%
Population Hoechst High Intensity Objects (%) [2]: 46%
Population Membrane Permeable-Phenotype (%) [2]: 47%
Population Mitochondria Different-Phenotype (%) [2]: 11%
Population Mitotic Cells (%) [2]: 28%
Population Normal (%) [2]: 53%
Population Pyknosed Nuclei (%) [2]: 32%
Population Tubulin-Different-Phenotype (%) [2]: 11%
Population Apoptotic (%) [3]: 84% and 63% and 86%
Population Fragmented Nuclei (%) [3]: 30% and 31% and 36%
Population Healthy Nuclei (%) [3]: 9% and 21% and 10%
Population Hoechst High Intensity Objects (%) [3]: 26% and 29% and 21%
Population Mitochondria Different-Phenotype (%) [3]: 0% and 3% and 5%
Population Mitotic Cells (%) [3]: 15% and 36% and 13%
Population Normal (%) [3]: 73%
Population Pyknosed Nuclei (%) [3]: 59% and 46% and 52%
Population Tubulin-Different-Phenotype (%) [3]: 15% and 5%
Population Apoptotic (%) [4]: 77% and 73%
Population Fragmented Nuclei (%) [4]: 48% and 26% and 42%
Population Healthy Nuclei (%) [4]: 14% and 15% and 12%
Population Hoechst High Intensity Objects (%) [4]: 43% and 15%
Population Mitotic Cells (%) [4]: 22% and 26%
Population Normal (%) [4]: 56% and 84%
Population Pyknosed Nuclei (%) [4]: 37% and 57% and 45%
Population Apoptotic (%) [5]: 85%
Population Fragmented Nuclei (%) [5]: 61%
Population Healthy Nuclei (%) [5]: 2%
Population Hoechst High Intensity Objects (%) [5]: 21%
Population Membrane Permeable-Phenotype (%) [5]: 16%
Population Mitochondria Different-Phenotype (%) [5]: 0%
Population Mitotic Cells (%) [5]: 14%
Population Pyknosed Nuclei (%) [5]: 35%
Population Tubulin-Different-Phenotype (%) [5]: 16%
Population Apoptotic (%) [6]: 74%
Population Fragmented Nuclei (%) [6]: 58%
Population Healthy Nuclei (%) [6]: 11%
Population Hoechst High Intensity Objects (%) [6]: 34%
Population Membrane Permeable-Phenotype (%) [6]: 30%
Population Mitochondria Different-Phenotype (%) [6]: 10%
Population Mitotic Cells (%) [6]: 25%
Population Normal (%) [6]: 65%
Population Pyknosed Nuclei (%) [6]: 30%
Population Tubulin-Different-Phenotype (%) [6]: 0%
Population Apoptotic (%) [7]: 92% and 84% and 87%
Population Fragmented Nuclei (%) [7]: 51% and 58% and 59%
Population Healthy Nuclei (%) [7]: 6% and 7%
Population Hoechst High Intensity Objects (%) [7]: 18% and 20% and 22%
Population Membrane Permeable-Phenotype (%) [7]: 30% and 25% and 11%
Population Mitochondria Different-Phenotype (%) [7]: 0% and 3%
Population Mitotic Cells (%) [7]: 7% and 15% and 12%
Population Normal (%) [7]: 81% and 79% and 77%
Population Pyknosed Nuclei (%) [7]: 41% and 34%
Population Apoptotic (%) [8]: 72% and 88% and 77%
Population Healthy Nuclei (%) [8]: 20% and 46% and 37%
Population Hoechst High Intensity Objects (%) [8]: 38% and 27% and 26%
Population Membrane Permeable-Phenotype (%) [8]: 47% and 100% and 92%
Population Mitotic Cells (%) [8]: 27% and 11% and 22%
Population Normal (%) [8]: 61% and 72% and 73%
Population Pyknosed Nuclei (%) [8]: 26% and 36% and 38%
Population Apoptotic (%) [9]: 88% and 84%
Population Fragmented Nuclei (%) [9]: 60% and 64%
Population Healthy Nuclei (%) [9]: 14% and 23%
Population Hoechst High Intensity Objects (%) [9]: 34% and 36%
Population Membrane Permeable-Phenotype (%) [9]: 40% and 37%
Population Mitochondria Different-Phenotype (%) [9]: 6% and 16%
Population Mitotic Cells (%) [9]: 11% and 15%
Population Normal (%) [9]: 65% and 63%
Population Pyknosed Nuclei (%) [9]: 25% and 12%
Population Tubulin-Different-Phenotype (%) [9]: 53% and 54%
Population Apoptotic (%) [10]: 91% and 83%
Population Fragmented Nuclei (%) [10]: 79% and 82%
Population Healthy Nuclei (%) [10]: 10% and 8%
Population Hoechst High Intensity Objects (%) [10]: 44% and 33%
Population Membrane Permeable-Phenotype (%) [10]: 33% and 58%
Population Mitochondria Different-Phenotype (%) [10]: 8% and 0%
Population Mitotic Cells (%) [10]: 8% and 16%
Population Normal (%) [10]: 55% and 66%
Population Pyknosed Nuclei (%) [10]: 10% and 8%
Population Tubulin-Different-Phenotype (%) [10]: 58% and 66%

COc1cccc2cc(-c3nc([C@H]4CC[C@H](C(=O)O)CC4)n4ncnc(N)c34)[nH]c12 [OSI-027]
Population Apoptotic (%) [1]: 58%
Population Fragmented Nuclei (%) [1]: 47%
Population Healthy Nuclei (%) [1]: 40%
Population Hoechst High Intensity Objects (%) [1]: 28%
Population Membrane Permeable-Phenotype (%) [1]: 5%
Population Mitochondria Different-Phenotype (%) [1]: 0%
Population Mitotic Cells (%) [1]: 41%
Population Normal (%) [1]: 71%
Population Pyknosed Nuclei (%) [1]: 11%
Population Tubulin-Different-Phenotype (%) [1]: 7%
Total Cell Count [1]: 382
Population Apoptotic (%) [2]: 57%
Population Fragmented Nuclei (%) [2]: 68%
Population Healthy Nuclei (%) [2]: 22%
Population Hoechst High Intensity Objects (%) [2]: 26%
Population Membrane Permeable-Phenotype (%) [2]: 25%
Population Mitochondria Different-Phenotype (%) [2]: 18%
Population Mitotic Cells (%) [2]: 42%
Population Normal (%) [2]: 73%
Population Pyknosed Nuclei (%) [2]: 9%
Population Tubulin-Different-Phenotype (%) [2]: 31%
Total Cell Count [2]: 98
Population Apoptotic (%) [3]: 72%
Population Fragmented Nuclei (%) [3]: 28%
Population Healthy Nuclei (%) [3]: 56%
Population Hoechst High Intensity Objects (%) [3]: 12%
Population Membrane Permeable-Phenotype (%) [3]: 2%
Population Mitochondria Different-Phenotype (%) [3]: 2%
Population Mitotic Cells (%) [3]: 27%
Population Normal (%) [3]: 87%
Population Pyknosed Nuclei (%) [3]: 14%
Population Tubulin-Different-Phenotype (%) [3]: 0%
Total Cell Count [3]: 281
Population Apoptotic (%) [4]: 20%
Population Fragmented Nuclei (%) [4]: 65%
Population Healthy Nuclei (%) [4]: 26%
Population Hoechst High Intensity Objects (%) [4]: 31%
Population Membrane Permeable-Phenotype (%) [4]: 18%
Population Mitochondria Different-Phenotype (%) [4]: 12%
Population Mitotic Cells (%) [4]: 80%
Population Normal (%) [4]: 68%
Population Pyknosed Nuclei (%) [4]: 8%
Population Tubulin-Different-Phenotype (%) [4]: 6%
Total Cell Count [4]: 88
Population Apoptotic (%) [5]: 53%
Population Fragmented Nuclei (%) [5]: 36%
Population Healthy Nuclei (%) [5]: 50%
Population Hoechst High Intensity Objects (%) [5]: 33%
Population Membrane Permeable-Phenotype (%) [5]: 7%
Population Mitochondria Different-Phenotype (%) [5]: 1%
Population Mitotic Cells (%) [5]: 46%
Population Normal (%) [5]: 66%
Population Pyknosed Nuclei (%) [5]: 12%
Population Tubulin-Different-Phenotype (%) [5]: 5%
Total Cell Count [5]: 302
Population Apoptotic (%) [6]: 16%
Population Fragmented Nuclei (%) [6]: 68%
Population Healthy Nuclei (%) [6]: 22%
Population Hoechst High Intensity Objects (%) [6]: 34%
Population Membrane Permeable-Phenotype (%) [6]: 6%
Population Mitochondria Different-Phenotype (%) [6]: 13%
Population Mitotic Cells (%) [6]: 83%
Population Normal (%) [6]: 65%
Population Pyknosed Nuclei (%) [6]: 8%
Population Tubulin-Different-Phenotype (%) [6]: 13%
Total Cell Count [6]: 103
Population Apoptotic (%) [7]: 75%
Population Fragmented Nuclei (%) [7]: 23%
Population Healthy Nuclei (%) [7]: 64%
Population Hoechst High Intensity Objects (%) [7]: 17%
Population Membrane Permeable-Phenotype (%) [7]: 6%
Population Mitochondria Different-Phenotype (%) [7]: 0%
Population Mitotic Cells (%) [7]: 24%
Population Normal (%) [7]: 82%
Population Pyknosed Nuclei (%) [7]: 12%
Population Tubulin-Different-Phenotype (%) [7]: 0%
Total Cell Count [7]: 282
Population Apoptotic (%) [8]: 33%
Population Fragmented Nuclei (%) [8]: 60%
Population Healthy Nuclei (%) [8]: 34%
Population Hoechst High Intensity Objects (%) [8]: 33%
Population Membrane Permeable-Phenotype (%) [8]: 17%
Population Mitochondria Different-Phenotype (%) [8]: 11%
Population Mitotic Cells (%) [8]: 66%
Population Normal (%) [8]: 66%
Population Pyknosed Nuclei (%) [8]: 6%
Population Tubulin-Different-Phenotype (%) [8]: 11%
Total Cell Count [8]: 75
